The text below walks through data of ChEMBL document CHEMBL1123946, “Cholecystokinin antagonists. Synthesis and biological evaluation of 4-substituted 4H-[1,2,4]triazolo[4,3-a][1,4]benzodiazepines” (J Med Chem, 1988).

Experiment [1] can be described thus: Displacement of [125I]CCK from Cholecystokinin receptor of guinea pig brain. Set-up: species or system Cavia porcellus. An outline of the steps: (§1)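 Membrane binding: [125I]-CCK-33 to rat pancreas and guinea pig cortex, and [125I]gastrin to guinea pig gastric glands. Values are the means of triplicate determinations.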
A general note: Loss of bound radioactivity is the signal in a displacement assay; it reports binding, not function.

Experiment [2] deals with T1, Cholecystokinin receptor type A (Rattus norvegicus, UniProt P30551).
T1 sequence (P30551 whole entry): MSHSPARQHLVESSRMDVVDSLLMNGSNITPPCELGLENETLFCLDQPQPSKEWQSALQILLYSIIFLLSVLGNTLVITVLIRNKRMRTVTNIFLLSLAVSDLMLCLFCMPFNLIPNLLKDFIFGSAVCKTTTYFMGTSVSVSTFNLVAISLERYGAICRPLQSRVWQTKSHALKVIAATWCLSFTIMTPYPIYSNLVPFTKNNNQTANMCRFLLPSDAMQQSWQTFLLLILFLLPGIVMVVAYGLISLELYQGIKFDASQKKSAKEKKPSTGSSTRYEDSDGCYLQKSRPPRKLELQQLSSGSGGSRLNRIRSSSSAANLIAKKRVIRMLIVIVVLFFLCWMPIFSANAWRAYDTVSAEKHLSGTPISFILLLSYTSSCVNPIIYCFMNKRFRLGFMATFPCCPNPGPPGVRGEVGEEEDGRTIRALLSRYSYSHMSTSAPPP
In words: Displacement of [125I]CCK from Cholecystokinin receptor of rat pancreas. In outline:
as §1

Experiment [3] deals with Mus musculus. In words: Effective dose for antagonism of CCK-8 inhibition of gastric emptying, 5 hr after oral administration. The following applies: Stomach. Format: functional. An outline of the steps:
(§2)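 Mice were dosed orally in 0.5% methylcellulose vehicle (N ≥ 10/dose), 1 h, 4 h or 5 h before CCK-8 (80 μg/kg, sc). CCK-8 was given 5 min before a charcoal meal, and gastric emptying was then scored. ED50 is the dose protecting 50% of mice, from regression over at least three dose levels.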

For experiment [4], the system named is Mus musculus. Kind of experiment: Effective dose for antagonism of CCK-8 inhibition of gastric emptying, 1 hr after oral administration. Format: functional. The following applies: Stomach. In outline: as §2
Experiment [5] is described as follows: Displacement of [125I]gastrin from guinea pig gastric glands.
Experiment [6] concerns Mus musculus. In words: Effective dose for antagonism of CCK-8 inhibition of gastric emptying, 4 hr after oral administration. Format: functional. The following applies: Stomach. In outline: as §2

Where only a bound is given, the exact number is not on record here.

By IC50 is commonly meant the concentration needed to halve the response being measured. Low values mean inhibition by little substance, high ones a need for much substance. With `Cc1nnc2n1-c1ccc(Cl)cc1C(c1ccccc1Cl)=NC2` [TRIAZOLAM], the 50% inhibitory concentration (IC50) was > 100 µM in experiment [1] and 39 µM in experiment [2]. `O=C(NC1N=C(c2ccccc2F)c2ccccc2-n2cnnc21)OCc1ccccc1` (stereo not drawn) registered a concentration for half-maximal inhibition (IC50) in experiment [1] of 8 µM. Take `O=C(NC1N=C(c2ccccc2)c2ccccc2-n2cnnc21)OCc1ccccc1` (stereo not drawn): the IC50 in experiment [1] came out at 7.7 µM; in experiment [2], 0.1 µM.

One may read the ED50 as the dose at which the effect has come halfway, by size or by number of responders. Low values mean greater potency, high ones weaker potency. `O=C(NC1N=C(c2ccccc2F)c2ccccc2-n2cnnc21)c1cc2ccccc2[nH]1` (stereo not drawn): the values for the ED50 in the experiment on Mus musculus [3] and with Mus musculus [4] were 0.12 mg/kg and 0.02 mg/kg, respectively. Besides, the half-maximal inhibitory concentration (IC50) in experiment [1] was determined as 0.053 µM. As for `Fc1ccccc1C1=N[C@H](Cc2c[nH]c3ccccc23)c2nnc(C(Cl)(Cl)Cl)n2-c2ccccc21`, the IC50 in experiment [1] was > 100 µM. On to `CN(C)Cc1nnc2n1-c1ccccc1C(c1ccccc1F)=N[C@@H]2Cc1c[nH]c2ccccc12`, for which the IC50 in experiment [1] was ~100 µM. For the compound `Cc1nnc2n1-c1ccccc1C(c1ccccc1F)=N[C@@H]2Cc1c[nH]c2ccccc12`, the 50% effective dose (ED50) came out at 200 mg/kg in the experiment on Mus musculus [3] and 76 mg/kg with Mus musculus [4]. Besides, the IC50 in experiment [1] was determined as 39 µM; in experiment [5], 12 µM. In the case of `Fc1ccccc1C1=N[C@H](Cc2c[nH]c3ccccc23)c2nnc(-c3ccccc3)n2-c2ccccc21`, the half-maximal inhibitory concentration (IC50) in experiment [1] was ~100 µM. On to `CN1C(=O)[C@@H](NC(=O)c2cc3ccccc3[nH]2)N=C(c2ccccc2)c2ccccc21` [DEVAZEPIDE], for which the figures for the ED50 in the experiment with Mus musculus [3] and with Mus musculus [4] were 0.06 mg/kg and 0.04 mg/kg, respectively. Regarding `Fc1ccccc1C1=N[C@H](Cc2c[nH]c3ccccc23)c2nncn2-c2ccccc21`, the IC50 in experiment [1] was ~100 µM. In the case of `O=C(NC1N=C(c2ccccc2F)c2ccccc2-n2cnnc21)c1ccc(Cl)cc1` (stereo not drawn), the median effective dose (ED50) in the experiment on Mus musculus [4] is 0.12 mg/kg. For the same compound, the IC50 in experiment [1] turned out to be 9.3 µM. `Cc1nnc2n1-c1ccc(Cl)cc1C(c1ccccc1)=NC2` [ALPRAZOLAM]: the concentration for half-maximal inhibition (IC50) in experiment [1] was > 100 µM; in experiment [2], 64 µM. For `Cc1nnc2n1-c1ccccc1C(c1ccccc1)=NC2NC(=O)Nc1ccc(Cl)cc1` (stereo not drawn), the concentration for half-maximal inhibition (IC50) in experiment [1] came out at 0.12 µM. On to `Cc1nnc2n1-c1ccccc1C(c1ccccc1F)=NC2NC(=O)c1cc2ccccc2[nH]1` (stereo not drawn), for which the values for the median effective dose (ED50) in the experiment with Mus musculus [4] and with Mus musculus [6] were 0.05 mg/kg and 0.13 mg/kg, respectively. In addition, the IC50 in experiment [1] was found to be 0.008 µM; in experiment [2], 0.0002 µM. Take `O=C(Nc1ccc(Cl)cc1)NC1N=C(c2ccccc2)c2ccccc2-n2cnnc21` (stereo not drawn): in experiment [1], the IC50 turned out to be 0.48 µM.
